Data on seven compounds can be found in ChEMBL document CHEMBL1123311, “Synthesis and antitumor and antiviral properties of 5-halo- and 5-(trifluoromethyl)-2'-deoxyuridine 3',5'-cyclic monophosphates and neutral triesters” (1986).

Experiment [1] concerns Human alphaherpesvirus 2. Nature of the experiment: Evaluation of antiviral activity against Herpes simplex virus type 2 (HSV-2) strain 196. In kind it is functional. The gist of the method: (§1)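 Virus-induced cytopathogenicity scored in primary rabbit kidney cell cultures. Value is the minimum concentration reducing cytopathogenicity by 50%. Cytotoxicity on uninfected cells was read as the minimal concentration causing a microscopically detectable change in normal cell morphology, tested up to 400 μg/mL.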

For experiment [2], the system named is Human alphaherpesvirus 2. Briefly: Evaluation of antiviral activity against Herpes simplex virus type 2 (HSV-2) strain G. In kind it is functional. An outline of the steps:
as §1

The test system of experiment [3] is Human alphaherpesvirus 2. Briefly: Evaluation of antiviral activity against Herpes simplex virus type 2 (HSV-2) strain Lyons. In kind it is functional. An outline of the steps:
as §1

Experiment [4] concerns Human alphaherpesvirus 1. Briefly: Evaluation of antiviral activity against Herpes simplex virus type 1 (HSV-1) strain F. It is filed as functional. An outline of the steps: as §1
The test system of experiment [5] is Human alphaherpesvirus 1. Nature of the experiment: Evaluation of antiviral activity against Herpes simplex virus type 1 (HSV-1) strain McIntyre. In kind it is functional. The gist of the method:
as §1

In experiment [6] the test system is L1210. Nature of the experiment: Evaluation of antitumor activity against mutant murine leukemia L1210 cells. It is filed as functional. As to conditions: Mus musculus, read-out: ID50 (the source's name). An outline of the steps:
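Proliferation of mutant murine leukemia L1210/BdUrd cells, selected from parental L1210/0 for growth in 260 μg/mL 5-bromo-2'-deoxyuridine. Value is the dose inhibiting proliferation by 50%.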

Experiment [7] relates to L1210. Nature of the experiment: Evaluation of cytostatic activity by using antitumor assays against murine leukemia L1210 cells. It is filed as functional. As to conditions: Mus musculus, read-out: ID50 (the source's name).
Experiment [8] concerns Vesicular stomatitis virus. Nature of the experiment: Evaluation of antiviral activity against Vesicular stomatitis virus. In kind it is functional. An outline of the steps:
as §1

The subject of a further experiment is Vaccinia virus. Nature of the experiment: Evaluation of antiviral activity against Vaccinia virus. It is filed as functional. As to conditions: Orthopoxvirus vaccinia. An outline of the steps: as §1
A further experiment concerns Raji. Briefly: Evaluation of antitumor activity against thymidine kinase deficient Raji cell line. It is filed as functional. As to conditions: Homo sapiens, read-out: ID50 (the source's name).
In experiment [9] the target is Thymidylate synthase (Mus musculus) (UniProt P07607). Briefly: Compound was evaluated for the inhibition of L1210 Thymidylate synthase. The gist of the method: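 Thymidylate (dTMP) synthetase inhibition measured with a partially purified extract of L1210 cells as the enzyme source.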
For another experiment, the species on record is Homo sapiens. Nature of the experiment: Evaluation for antitumor activity against human lymphoblast Raji cells. As to conditions: for IC50: Homo sapiens, Raji, read-out: ID50 (the source's name). In kind it is functional.
Experiment [10] concerns Human alphaherpesvirus 1. Nature of the experiment: Evaluation of antiviral activity against Herpes simplex virus type 1 (HSV-1) strain KOS. In kind it is functional. An outline of the steps:
as §1

≈ marks a conversion by molar mass, not a printed value.

Thymidylate synthase (Mus musculus), sequence (P07607 whole entry, looked up): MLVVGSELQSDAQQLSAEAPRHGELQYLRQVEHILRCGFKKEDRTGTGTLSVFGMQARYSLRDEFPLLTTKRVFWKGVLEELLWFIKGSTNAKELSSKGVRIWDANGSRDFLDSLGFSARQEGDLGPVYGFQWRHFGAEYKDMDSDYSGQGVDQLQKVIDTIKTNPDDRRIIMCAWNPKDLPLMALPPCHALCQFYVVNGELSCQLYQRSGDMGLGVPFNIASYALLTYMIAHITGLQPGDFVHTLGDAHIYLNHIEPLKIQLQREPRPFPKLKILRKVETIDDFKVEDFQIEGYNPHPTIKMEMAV

`O=c1[nH]c(=O)n([C@H]2C[C@H](O)[C@@H](COP(=O)(O)O)O2)cc1Br`: the MIC50 was 0.2 µg/mL (≈ 0.517 µM) with Human alphaherpesvirus 2 [1]; 0.2 µg/mL (≈ 0.517 µM) in the experiment with Human alphaherpesvirus 2 [2]; 0.07 µg/mL (≈ 0.181 µM) in the experiment on Human alphaherpesvirus 2 [3]; 0.2 µg/mL (≈ 0.517 µM) in the experiment on Human alphaherpesvirus 1 [4]; 0.2 µg/mL (≈ 0.517 µM) in the experiment on Human alphaherpesvirus 1 [5]; over 400 µg/mL in experiment [8]. Besides, the MIC50 was 0.07 µg/mL (≈ 0.181 µM) with Vaccinia virus and 0.2 µg/mL (≈ 0.517 µM) against Human alphaherpesvirus 1 [10]. In addition, the IC50 is 457 µg/mL (≈ 1180 µM) in the experiment on L1210 [6], 34.6 µg/mL (≈ 89.4 µM) in the experiment on L1210 [7], over 1000 µg/mL with Raji and 26 µg/mL (≈ 67.2 µM) in the experiment filed under Homo sapiens. Besides, the Ki/Km in [9] amounted to 2.16.
As to `O=c1[nH]c(=O)n([C@H]2C[C@H](O)[C@@H](COP(=O)(O)O)O2)cc1F` [5-FLUORODEOXYURIDYLATE], the MIC50 is 100 µg/mL (≈ 307 µM) in the experiment with Human alphaherpesvirus 2 [1]; 7 µg/mL (≈ 21.5 µM) in the experiment with Human alphaherpesvirus 2 [2]; 20 µg/mL (≈ 61.3 µM) against Human alphaherpesvirus 2 [3]; 10 µg/mL (≈ 30.7 µM) with Human alphaherpesvirus 1 [4]; 10 µg/mL (≈ 30.7 µM) in the experiment on Human alphaherpesvirus 1 [5]; over 200 µg/mL in [8]. Further, the MIC50 is 0.2 µg/mL (≈ 0.613 µM) in the experiment on Vaccinia virus and 10 µg/mL (≈ 30.7 µM) against Human alphaherpesvirus 1 [10]. In addition, the IC50 in the experiment on L1210 [6] worked out at 3 µg/mL (≈ 9.2 µM); with L1210 [7] it was 0.003 µg/mL (≈ 0.0092 µM); in the experiment on Raji it was 2.41 µg/mL (≈ 7.39 µM); in the experiment filed under Homo sapiens, 0.013 µg/mL (≈ 0.0399 µM). In experiment [9], the Ki/Km stood at 0.018.
As for `O=c1[nH]c(=O)n([C@H]2C[C@H](O)[C@@H](CO)O2)cc1Cl` [CHLORODEOXYURIDINE], the MIC50 against Human alphaherpesvirus 2 [1] was 2 µg/mL (≈ 7.61 µM); in the experiment with Human alphaherpesvirus 2 [2], 1 µg/mL (≈ 3.81 µM); in the experiment on Human alphaherpesvirus 2 [3] it was 2 µg/mL (≈ 7.61 µM); with Human alphaherpesvirus 1 [4], 0.7 µg/mL (≈ 2.67 µM); in the experiment on Human alphaherpesvirus 1 [5] it was 2 µg/mL (≈ 7.61 µM); in experiment [8] it was over 400 µg/mL. Besides, the MIC50 against Vaccinia virus was 0.2 µg/mL (≈ 0.761 µM); against Human alphaherpesvirus 1 [10] it was 2 µg/mL (≈ 7.61 µM). In addition, the IC50 in the experiment on L1210 [6] was 339 µg/mL (≈ 1290 µM); in the experiment on L1210 [7], 21.3 µg/mL (≈ 81.1 µM); with Raji it was over 1000 µg/mL; in the experiment listed under Homo sapiens it was 8.54 µg/mL (≈ 32.5 µM).
On to `COP1(=O)OC[C@H]2O[C@@H](n3cc(Br)c(=O)[nH]c3=O)C[C@@H]2O1` (some centres undefined), for which the MIC50 is over 200 µg/mL with Human alphaherpesvirus 2 [1]; over 200 µg/mL against Human alphaherpesvirus 2 [2]; 70 µg/mL (≈ 183 µM) against Human alphaherpesvirus 2 [3]; over 200 µg/mL against Human alphaherpesvirus 1 [4]; over 200 µg/mL in the experiment on Human alphaherpesvirus 1 [5]; over 200 µg/mL in experiment [8]. Also, the MIC50 against Vaccinia virus was 10 µg/mL (≈ 26.1 µM); against Human alphaherpesvirus 1 [10], over 200 µg/mL. The IC50 in the experiment on L1210 [6], in the experiment on L1210 [7], in the experiment on Raji and in the experiment listed under Homo sapiens was over 100 µg/mL each time.
As to `N.O=c1[nH]c(=O)n([C@H]2C[C@@H]3O[PH](O)(O)OC[C@H]3O2)cc1I`, the MIC50 in the experiment with Human alphaherpesvirus 2 [1] was 20 µg/mL; in the experiment with Human alphaherpesvirus 2 [2], 10 µg/mL; with Human alphaherpesvirus 2 [3], 7 µg/mL; in the experiment with Human alphaherpesvirus 1 [4], 2 µg/mL; in the experiment on Human alphaherpesvirus 1 [5], 7 µg/mL; in [8], over 400 µg/mL. For the same compound, the MIC50 in the experiment with Vaccinia virus and against Human alphaherpesvirus 1 [10] was 2 µg/mL each time. Also, the IC50 in the experiment with L1210 [6] was over 500 µg/mL; in the experiment on L1210 [7], at least 500 µg/mL; in the experiment with Raji it was over 500 µg/mL; in the experiment listed under Homo sapiens, 54 µg/mL. Also, the Ki/Km in experiment [9] was over 355.
In the case of `O=c1[nH]c(=O)n([C@H]2C[C@H](O)[C@@H](CO)O2)cc1/C=C/Br` [BRIVUDINE], the MIC50 in the experiment with Human alphaherpesvirus 2 [1] is 70 µg/mL (≈ 210 µM); against Human alphaherpesvirus 2 [2], 4 µg/mL (≈ 12 µM); in the experiment on Human alphaherpesvirus 2 [3], 7 µg/mL (≈ 21 µM); against Human alphaherpesvirus 1 [4], 0.02 µg/mL (≈ 0.06 µM); in the experiment on Human alphaherpesvirus 1 [5] it was 0.07 µg/mL (≈ 0.21 µM); in [8] it was over 400 µg/mL. Besides, the MIC50 in the experiment with Vaccinia virus was 4 µg/mL (≈ 12 µM); in the experiment on Human alphaherpesvirus 1 [10] it was 0.02 µg/mL (≈ 0.06 µM).
`O=c1[nH]c(=O)n([C@H]2C[C@@H]3OP(=O)(OCc4ccccc4)OC[C@H]3O2)cc1I` (some centres undefined): the MIC50 against Human alphaherpesvirus 2 [1] was 70 µg/mL (≈ 138 µM); with Human alphaherpesvirus 2 [2] it was 20 µg/mL (≈ 39.5 µM); in the experiment on Human alphaherpesvirus 2 [3] it was 7 µg/mL (≈ 13.8 µM); with Human alphaherpesvirus 1 [4], 7 µg/mL (≈ 13.8 µM); in the experiment with Human alphaherpesvirus 1 [5], 20 µg/mL (≈ 39.5 µM); in experiment [8], over 200 µg/mL. Besides, the values for the MIC50 against Vaccinia virus and against Human alphaherpesvirus 1 [10] were 2 µg/mL (≈ 3.95 µM) and 20 µg/mL (≈ 39.5 µM), respectively. Moreover, the IC50 in the experiment on L1210 [6], with L1210 [7], in the experiment on Raji and in the experiment filed under Homo sapiens was over 100 µg/mL each time. Also, the ID50 in the experiment listed under Homo sapiens was determined as 69 µg/mL (≈ 136 µM).
